# Where a name gives a salt, the structure may show the parent alone. The source made the active and inactive calls. No cut-off for these calls is given here.
# Key:
# [1] = system: Mycolicibacterium smegmatis; experiment: Antimycobacterial activity against Mycobacterium smegmatis NBRC 3207 at 10 ug/disc after 2 days by paper disc method; type: functional; details: NBRC 3207, 48 h, read-out: IZ
# Method in brief: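 Paper disc diffusion. Strain kept in 20% glycerol at −80 °C, then grown 2 days at 37 °C in Middlebrook 7H9 broth with 0.05% polysorbate 80, 0.5% glycerol and 10% OADC. Adjusted to 1.0 × 10^6 CFU/mL and spread on the same medium with 1.5% agar. Sample in CH3OH dried onto 6 mm discs. Plates incubated 37 °C, 2 days. Inhibition zone read in mm. Streptomycin sulfate (5 μg/disc) positive control; CH3OH negative control.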
# [2] = system: Huh-7; experiment: Cytotoxicity against human HuH7 cells assessed as reduction in cell viability after 72 hrs by WST-1 assay; type: functional, cell-based; details: Huh-7, 72 h
# Method in brief: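 Cells seeded at 1 × 10^4 per well, cultured overnight, then exposed to compound for 72 h. WST-1 (0.5 mM) with 1-PMS (0.02 mM) in medium added for 60 min at 37 °C. Absorbance read at 438 nm, reference 620 nm. Viability expressed as percent of 0.1% EtOH-treated controls. IC50 reported.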
# [3] = system: Mycolicibacterium smegmatis; experiment: Antimycobacterial activity against Mycobacterium smegmatis NBRC 3207 at 5 ug/disc after 2 days by paper disc method; type: functional; details: NBRC 3207, 48 h, read-out: IZ
# Method in brief: (§1)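 Strain stored in 20% glycerol at −80 °C. Grown in Middlebrook 7H9 broth with 0.05% polysorbate 80, 0.5% glycerol and 10% OADC at 37 °C for 2 days, then adjusted to 1.0 × 10^6 CFU/mL and spread on the same medium with 1.5% agar. Samples in CH3OH dried onto 6 mm filter discs, incubated 37 °C for 2 days. Read-out is inhibition zone (mm). Streptomycin sulfate 5 μg/disc as positive control, CH3OH as negative control.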
# [4] = system: Mycolicibacterium smegmatis; experiment: Antimycobacterial activity against Mycobacterium smegmatis NBRC 3207 at 10 to 20 ug/disc after 2 days by paper disc method; type: functional, organism-based; method in brief: as §1
smiles,measurement,setting,value
N[C@@H]1C[C@@H]2CCCC[C@H]2[C@@H]1/C=C\C=C\[C@H]1[C@@H]2CCCC[C@H]2C[C@@H]1N,zone of inhibition at 10 µg/disc,[1],7 mm
same,IC50,[2],7.8 µM
C1=C\[C@H]2[C@@H]3CCCC[C@H]3C[C@H]2NCCCN[C@H]2C[C@@H]3CCCC[C@H]3[C@@H]2/C=C/1,zone of inhibition at 10 µg/disc,[1],7 mm
same,IC50,[2],6.7 µM
C1=C/[C@H]2[C@@H]3CCCC[C@H]3C[C@H]2NCCCN[C@@H]2C[C@@H]3CCCC[C@H]3[C@@H]2/C=C/1,zone of inhibition at 10 µg/disc,[1],12 mm
same,IC50,[2],3.9 µM
COc1cccc2c1C(=O)c1c(O)c3c(c(O)c1C2=O)C[C@@](O)(C(=O)CO)C[C@@H]3O[C@H]1C[C@H](N)[C@H](O)[C@H](C)O1 [DOXORUBICIN],IC50,[2],0.4 µM
C1=C/[C@H]2[C@@H]3CCCC[C@H]3C[C@@H]2NCCCN[C@@H]2C[C@@H]3CCCC[C@H]3[C@@H]2/C=C/1 [HALICLONADIAMINE],zone of inhibition at 10 µg/disc,[1],16 mm
same,IC50,[2],3.6 µM
CN[C@@H]1[C@H](O[C@H]2[C@H](O[C@H]3[C@H](O)[C@@H](O)[C@H](N=C(N)N)[C@@H](O)[C@@H]3N=C(N)N)O[C@@H](C)[C@]2(O)C=O)O[C@@H](CO)[C@H](O)[C@H]1O [STREPTOMYCIN SULFATE],zone of inhibition at 5 µg/disc,[3],30 mm
CCCCC[C@@H]1O[C@@H]2CC[C@H]1NC(=N)N2,inhibition,[4],inactive
same,IC50,[2],> 10 µM
N[C@@H]1C[C@@H]2CCCC[C@H]2[C@@H]1/C=C/C=C\[C@H]1[C@@H]2CCCC[C@H]2C[C@@H]1N,zone of inhibition at 10 µg/disc,[1],8 mm
same,IC50,[2],7.2 µM
C1=C\[C@H]2[C@@H]3CCCC[C@H]3C[C@@H]2NCCCN[C@@H]2C[C@@H]3CCCC[C@H]3[C@@H]2/C=C/1,zone of inhibition at 10 µg/disc,[1],12 mm
same,IC50,[2],> 10 µM
CCCCC[C@H]1O[C@@H]2CC[C@H]1NC(=N)N2,inhibition,[4],inactive
same,IC50,[2],> 10 µM
